# From PubChem
# Most compounds without a hit are left out; they make up all but 2.2% or so of the library.
# E-sel inducer: E-selectin induction in HUVECs, primary screen, imaging, HUVEC, immunofluorescence imaging, single point; P16581; normalized: neutral wells 0, TNF-alpha wells 100; activation, % at 7.58 µM; 260,000 tested, 0.37% active; AID 686992, 2013;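 active = mean E-selectin-positive cell signal at least 10% of the positive control, reached in at least 60% of replicates, without over 20% cell loss; inconclusive = no rule given, readout overlaps actives, possibly toxicity-flagged; inactive = the rest, including those meeting only one limit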
# Target sequence (P16581 whole entry, looked up): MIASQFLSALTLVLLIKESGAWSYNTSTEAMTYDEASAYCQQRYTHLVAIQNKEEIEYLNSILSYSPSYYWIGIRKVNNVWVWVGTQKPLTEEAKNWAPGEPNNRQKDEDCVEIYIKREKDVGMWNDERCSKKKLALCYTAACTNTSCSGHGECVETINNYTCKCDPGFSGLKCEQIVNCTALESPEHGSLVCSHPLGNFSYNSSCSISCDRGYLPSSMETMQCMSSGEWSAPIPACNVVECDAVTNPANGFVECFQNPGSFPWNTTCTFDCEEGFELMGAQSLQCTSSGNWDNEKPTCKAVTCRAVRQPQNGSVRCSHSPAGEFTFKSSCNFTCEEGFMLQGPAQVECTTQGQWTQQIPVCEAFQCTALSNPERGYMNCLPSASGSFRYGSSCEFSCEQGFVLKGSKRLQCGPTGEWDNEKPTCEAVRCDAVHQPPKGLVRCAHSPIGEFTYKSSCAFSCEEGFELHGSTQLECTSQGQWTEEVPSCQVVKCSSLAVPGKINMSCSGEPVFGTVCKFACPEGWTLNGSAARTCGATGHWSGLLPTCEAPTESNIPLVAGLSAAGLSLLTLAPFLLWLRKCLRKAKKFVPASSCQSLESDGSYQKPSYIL
#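 material = human umbilical vein endothelial cells (HUVEC), E-selectin induction | quantity = 3,000 cells/well | medium = EGM-2 growth medium on 0.1% gelatin-coated wells | technique = immunofluorescence imaging | read-out basis = % PE-positive cells | control set = TNF-alpha positive control, DMSO neutral control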
# Statin myotox sup: suppressors of statin myotoxicity in C2C12 myotubes, primary screen, cell-based, single point, plate reader; C2C12 myotubes + simvastatin, ATP luminescence, 48 h; scaled: DMSO 0, geranylgeraniol control 100; rescue of ATP level, % at 7.49 µM; 330,000 tested, 0.78% active; AID 602340, 2012;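 active = mean ATP rescue above about 67%, or every replicate alone reaching that limit, limit read from the data, passing the limit was not always enough; inconclusive = no clear call, values can overlap the other calls; inactive = mean under the limit and some replicate under it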;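 note: myotubes were challenged with 10 µM simvastatin during compound exposure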
# DENV2 CPE: inhibitors of DENV2 cytopathic effect, primary screen, cell-based, plate reader, single concentration; 350,000 tested, 1.7% active; CPE inhibition, % at 9.99 µM; AID 651640, 2012; DENV2-infected cells, cytopathic effect rescue; in the data active = CPE inhibition above about 20%, passing the limit was not always enough; inconclusive = no clear call, values can overlap the other calls; tested in BHK-21 cells;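 note: 0% = median of neutral control wells and 100% = median of positive control wells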
# * = called active by the depositor; ? = inconclusive; nt = no result shown.
SMILES,E-sel inducer,Statin myotox sup,DENV2 CPE
C[C@@H]1CCCCO[C@H](CN(C)Cc2ccc(C(=O)O)cc2)[C@H](C)CN([C@@H](C)CO)C(=O)c2cc(NC(=O)Nc3ccccc3)ccc2O1,nt,nt,2
COc1ccccc1-n1nnnc1SCC(=O)Nc1ccccn1,1,72*,nt
CCC(C)(NC(=O)c1ccccn1)C(=O)NC1CCCC1 (configuration not stated),nt,nt,-5
Cc1cc(C)c(OCCCNC2CCCC2)c(Br)c1,nt,12,28*
COc1cccc(/C=N\NC(=O)c2cc(OCC(F)(F)F)ccc2OCC(F)(F)F)c1,nt,124*,nt
C[C@@H]1CN([C@@H](C)CO)C(=O)c2cc(NC(=O)Nc3ccc(C(F)(F)F)cc3)ccc2O[C@@H](C)CCCCO[C@@H]1CN(C)Cc1ccccc1,0,nt,127*
CC(C)NC(=O)Nc1ccc2c(c1)C(=O)N([C@@H](C)CO)C[C@@H](C)[C@H](CN(C)C(=O)Nc1ccc3c(c1)OCO3)O2,0,21,28*
COc1ccc(C#Cc2cnc3c(c2)C(=O)N([C@H](C)CO)C[C@H](C)[C@H](CN(C)C(=O)Nc2cccc(OC)c2)O3)cc1,0,10,nt
O=[N+]([O-])c1ccc(N2CCN(C(=S)c3cccc([N+](=O)[O-])c3)CC2)cc1,nt,nt,10
COc1cc(Nc2ccn3nc(-c4ccccc4Cl)cc3n2)cc(OC)c1OC,1,3,30*
O=C(C[C@H]1C[C@@H]2c3cc(NC(=O)NC4CCCC4)ccc3O[C@@H]2[C@H](CO)O1)NCc1cc(F)ccc1F,0,-2,-10
COc1ccccc1Nc1nc(NCCCCO)nc(N2CCCC2)n1,0,-11,86*
C[C@H](CO)N1C[C@H](C)[C@@H](CN(C)Cc2ccc(Cl)c(Cl)c2)Oc2ccc(NC(=O)C3CC3)cc2C1=O,0,-44,-1
CNC[C@@H]1Oc2c(NC(=O)Nc3ccc(F)cc3)cccc2C(=O)N([C@H](C)CO)C[C@H]1C,131*,6,-3
CO[C@H](CN(C)C(=O)Nc1ccc(C(F)(F)F)cc1)[C@H](C)CN(Cc1ccccc1Cl)[C@H](C)CO,0,-20,-3
Clc1ccc(N2COC3c4cccc5cccc(c45)C32)cc1 (configuration not stated),nt,5,nt
C[C@H]1CN([C@@H](C)CO)C(=O)c2cc(-c3ccncc3)cnc2O[C@@H]1CN(C)C(=O)CN1CCOCC1,0,4,0
COCC(=O)N1CCCCN2[C@@H](CO)[C@H](c3ccc(-c4ccc(C)cc4)cc3)[C@@H]2C1,-1,50,47*
CC1(OC(=O)CCc2ccccc2)C(=O)C=C2C=C(c3ccc(C#N)cc3)N(CC3CC3)C=C2C1=O (configuration not stated),1,11,12
CCN(CC)CC(=O)N1CCCC(N2CCN(c3cccc(C(F)(F)F)c3)CC2)C1 (configuration not stated),nt,-5,30*
O=C(CSCc1ccccc1)Nc1ccccc1C(=O)Nc1ccc(C(=O)O)cc1,1,1,32*
C[C@H]1CCCCO[C@H](CN(C)S(=O)(=O)c2cccs2)[C@@H](C)CN([C@@H](C)CO)C(=O)c2cc(NC(=O)c3ccccc3)ccc2O1,0,nt,36*
CNC[C@@H]1OCCCC[C@H](C)Oc2ccc(NC(=O)c3ccccc3)cc2C(=O)N([C@@H](C)CO)C[C@H]1C,0,-32,0
O=C(C[C@H]1CC[C@@H]2NC[C@@H](O)COC[C@H]2O1)NC1Cc2ccccc2C1,0,4,-2
Cc1cccc(S(=O)(=O)N(C)C[C@H]2OCc3cnnn3CCCC(=O)N([C@@H](C)CO)C[C@@H]2C)c1,1,3,-3
SMILES,E-sel inducer,Statin myotox sup,DENV2 CPE
CCC(=O)N1CC2(C1)[C@H](c1ccc(-c3ccccc3)cc1)[C@H](CO)N2S(C)(=O)=O,0,nt,-1
N#Cc1cccc(-c2ccc(C3[C@H]4CNC[C@@H]3N4C(=O)Nc3cccc(F)c3)cc2)c1 (some centres not stated),0,nt,1
COCC(=O)N[C@@H]1C=C[C@H](CC(=O)NCc2ccc(Cl)cc2)O[C@H]1CO,0,-2,-2
NC(Cc1ccc(F)cc1)c1csc(Nc2cc(NCc3ccco3)ncn2)n1 (configuration not stated),1,-6,13
O=C(OC1CCN(c2ncc(C(F)(F)F)cc2Cl)CC1)c1ccc(Cl)cc1,1,5,nt
C[C@@H]1CN([C@H](C)CO)C(=O)Cc2cc(NS(=O)(=O)c3ccc(F)cc3)ccc2O[C@@H]1CN(C)C(=O)NC1CCCCC1,0,16,-2
CC(C)NC(=O)N(C)C[C@H]1Oc2ncc(C#CC3CCCCC3)cc2C(=O)N([C@H](C)CO)C[C@H]1C,0,7,nt
CCCC#Cc1cnc2c(c1)C(=O)N([C@H](C)CO)C[C@H](C)[C@@H](CN(C)C(=O)c1ccc3c(c1)OCO3)O2,0,21,8
O=C(C[C@@H]1CC[C@H]2[C@@H](COC[C@@H](O)CN2C(=O)C2CCCC2)O1)NCc1ccncc1,0,-12,-5
CNC[C@@H]1Oc2c(NS(=O)(=O)c3ccc(OC)cc3)cccc2C(=O)N([C@H](C)CO)C[C@H]1C,nt,15,-3
CCN1[C@H](C(=O)N(C)C)[C@@H](CO)[C@@H]2Cn3c(ccc(/C=C/c4ccccc4)c3=O)[C@@H]21,0,-1,20
COc1ccc2nc(SC(C)C(=O)NC3CCCC3)[nH]c2c1 (configuration not stated),0,-6,64*
O=C(C[C@@H]1C[C@@H]2c3cc(NC(=O)Nc4ccccc4F)ccc3O[C@@H]2[C@H](CO)O1)NCC(F)(F)F,1,4,3
O=C(C1CC1)N1CC[C@@H]2[C@@H](CO)Nc3ccc(-c4cccc(F)c4)cc3[C@@H]21,0,33,18
C[C@@H]1CCCCO[C@@H](CN(C)C(=O)Cc2ccccc2)[C@H](C)CN([C@H](C)CO)C(=O)c2cc(NS(=O)(=O)c3ccc(F)cc3)ccc2O1,0,nt,-1
COc1ccc(C(=O)N2CCN(C3CCCCC3)CC2)cc1OC,nt,41,31*
COc1ccc(CN(C)C[C@@H]2OCCCC[C@@H](C)Oc3ccc(NC(=O)CCC(F)(F)F)cc3C(=O)N([C@H](C)CO)C[C@H]2C)cc1,0,nt,30*
C[C@@H]1CCCCO[C@H](CN(C)S(=O)(=O)c2ccc(F)cc2)[C@H](C)CN([C@@H](C)CO)C(=O)c2cc(NC(=O)Cc3ccccc3)ccc2O1,0,152*,1
CO[C@H]1CN(C)C(=O)c2ccc(NC(=O)NC(C)C)cc2OC[C@H](C)NC[C@@H]1C,0,nt,30*
Cc1noc(C)c1S(=O)(=O)Nc1ccc2c(c1)C(=O)N([C@H](C)CO)C[C@H](C)[C@@H](CN(C)S(=O)(=O)c1ccc(F)cc1)OCCCC[C@@H](C)O2,0,nt,-12
CCCCN(CCCC)C(=O)C1CC=CCC1C(=O)O (configuration not stated),nt,-1,-5
CCN1C(=NCc2ccccc2)N[C@@H](c2ccccc2)[C@H](C(=O)OC)[C@H]1C,nt,19,-14
COCC(=O)Nc1ccc2c(c1)OC[C@@H](C)N(C(=O)NC(C)C)C[C@H](C)[C@H](OC)CN(C)C2=O,0,4,nt
CCCNC(=O)N(C)C[C@@H]1Oc2cc(C3=CCCCC3)ccc2S(=O)(=O)N([C@@H](C)CO)C[C@H]1C,0,-43,0
C[C@@H]1CN([C@H](C)CO)C(=O)c2cccc(NS(=O)(=O)c3cn(C)cn3)c2O[C@H]1CN(C)C(=O)Nc1ccc(C(F)(F)F)cc1,0,-51,0
